Test results: the EternaBench riboswitch data

Columns and labels:
[1] = tested on: MS2 coat protein; test: apparent Kd, MS2 coat protein; higher = weaker binding; RNA-MaP array; theophylline 2 mM where present
Summary of the method: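 In 100 mM Tris-HCl pH 7.5, 80 mM KCl, 4 mM MgCl2, BSA, DTT, yeast tRNA and Tween-20, SNAP-549-labelled MS2 coat protein was titrated from 0.7 or 1.5 nM, doubling to 3 µM, over designs transcribed by stalled E. coli RNA polymerase on Illumina sequencing-chip clusters. This was done first without ligand, then with ligand held constant. After green signal was normalised to red-channel RNA signal and control-cluster median Fmax, the apparent Kd was taken as the median of filtered per-cluster binding-curve fits.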

[2] = tested on: MS2 coat protein; test: apparent Kd, MS2 coat protein; higher = weaker binding; RNA-MaP array
Summary of the method: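 In Tris-HCl pH 7.5 buffer with KCl, MgCl2, BSA, DTT, tRNA and Tween20, with or without input ligand, fluorescently labeled MS2 coat protein at 1.5 nM to 3 μM was incubated at room temperature with designed RNAs. The RNAs had been transcribed on an Illumina sequencing chip from sequenced DNA templates, and incubation ran 0.8–1.5 h at the lowest to 10–20 min at the highest concentrations. Apparent Kd is the median of binding-curve fits for individual clusters. Designs measured on fewer than 10 clusters were excluded.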

[3] = designed as: ON switch for theophylline, no ligand
[4] = ligand present: theophylline, designed as: ON switch for theophylline
[5] = designed as: OFF switch for theophylline, no ligand
[6] = ligand present: theophylline, designed as: OFF switch for theophylline
[7] = designed as: OFF switch for flavin mononucleotide, no ligand
[8] = ligand present: flavin mononucleotide, designed as: OFF switch for flavin mononucleotide
[9] = designed as: ON switch for flavin mononucleotide, no ligand
[10] = ligand present: flavin mononucleotide, designed as: ON switch for flavin mononucleotide

Sequence	apparent Kd [1, 3]	apparent Kd [1, 4]	apparent Kd [2, 7]	apparent Kd [2, 8]	other results
GGUGGCUGGACUGAUACCAGCCACCACCGAUAGACCACAUGAGGAUCACCCAUGUUGGGUGGCCCUUGGCAGCAGUCUAGCUGCC	561 nM	1240 nM			
UCGCUCGCCGGAAGGCGAGCGAGUUGCGAUACCAGCCCGGAAACGGGCCCUUGGCAGCGCACAUGAGGAUCACCCAUGUCAUGUU					apparent Kd [1, 5]: 19.4 nM; apparent Kd [1, 6]: 26.2 nM
AGGCAGUAGGUGAUCCACUGCCAAGGUGAUACCAGCAUCGAAAGAUGCCCUUGGCAGCACCAACAUGAGGAUCACCCAUGUAAUA	108 nM	663 nM			
ACAUGAAGAACAGCGGUGGGCGCGCUCGAUACCAGUACUUUGAUAUACCCUUGGCAGCGACAUGAGGAUCACCCAUGUGAGAUGA					apparent Kd [1, 5]: 18.7 nM; apparent Kd [1, 6]: 27.2 nM
AGUACUCGAACGGAUACCAGCCGGACAUGAGGAUCACCCAUGUCCUACCAUGGUUCGGUUGGCCCUUGGCAGCCGUUCGUGUACA	225 nM	20.2 nM			
GCACUACAUGAGGAUCACCCAUGUGCAGAUACCAGAGGUGUAUGCCUCCCUUGGCAGCUGCGUCGCUCUGGAAGCCUAUUGGUUU	15.6 nM	20.9 nM			
CUCGAGUUAUGAGAUACCAGACUAUAGUUUACAUGAGGAUCACCCAUGUUAUGGGUGGUAGUCCCUUGGCAGCUCAUAUGUUUAA					apparent Kd [1, 5]: 225 nM; apparent Kd [1, 6]: 812 nM
UUUUAACAUGAGGAUCACCCAUGUAAUGAUACCAGAGACGAAAGUCUCCCUUGGCAGCAUAAUCAUUACAUGAGAUGGAAACAUC	30.6 nM	116 nM			
AUGUCGUUGAAUAUAGCGGCUUGGUGUGAUACCAGAAUGAUCUAAUUCCCUUGGCAGCAUUACAUGAGGAUCACCCAUGUUCAGG	24 nM	23.9 nM			
UUAAAUGUGACGGAUACCAGCGUGUUGUAGAACAUGAGGAUCACCCAUGUAGUGAUCAUGCGCCCUUGGCAGCUGGUAUGUUUGA	379 nM	607 nM			
GACAUGAGGAUAGAUACCAGCGACAUGAGGAUCACAUGAGGAUCACCCAUGUGUAGUAUACGCCCUUGGCAGCUAACAUGAGGAU	108 nM	94 nM			
CGCGGACCACCUGAUACCAGCGCAGUCAUGCAUGAACCCAACAUGAGGAUCACCCAUGUACGCCCUUGGCAGCAGGGAAAAGUCG					apparent Kd [2, 5]: 161 nM; apparent Kd [2, 6]: 267 nM
ACCGAUCGAGGAUAUACAGAACAAAAGAACAUGACGAAGAAACAUGAGGAUCACCCAUGUAGAAGGCGAAAAGA			8.58 nM	9.05 nM	
CCUCACUUGAAGAAGGACAGCUUCGGUCACAUCGGAACAUGAGGAUCACCCAUGUGACGCGUGGUGUAGGAUAUUCGUAAGGCA			57.6 nM	147 nM	
GUGACUAAAUGCAAGGAUAUCCGCGGCGGUACAUGAGGAUCACCCAUGUCAAGAGUCCACUGGCAGGAGAAGGUGCCCUGCGUCAU					apparent Kd [2, 9]: 7.57 nM; apparent Kd [2, 10]: 6.07 nM
UACGGUGCAGGAUAUCGAAUUUCAAACAUGAGGAUCACCCAUGUCUAAUAUGGCGACUAACGAGAAGGGCAGGAAG			16.2 nM	16 nM	
GAUAUACAUGAGGAUCACCCAUGUCCAAAUUAAGUUUUAGUAUAGGAUAUUGACCGCUAGGAUGUCAAGAAGGAUACCCGAGGU					apparent Kd [2, 9]: 14.8 nM; apparent Kd [2, 10]: 7.52 nM
CAAUACGAUGUCAGGAUAUUAUUUCAAGUAGACGGUAAGAAGGGACAUGAGGAUCACCCAUGUACGGAAUACGC			6.35 nM	6.32 nM	
UAAGAGUCGGCAGGAUAUGUCCCUUGAGCGCAGACAGAAGGGCCACUAUCUUUCACAUGAGGAUCACCCAUGUCCUCCCUGGAG			49 nM	61.6 nM	
UGAUACAUGAGGAUCACCCAUGUUGAUCCCGAGAAGUCCGUAAGAAGGACAGACACGAUGGAUCUGUAGGAUAUUACGACGGAC			182 nM	122 nM	
UCCCGACAUGAGGAUCACCCAUGUGGACAGUACACAGGAUAUUAACUCAUUACAAUAGAAUAAGAAGGGUGGUACC					apparent Kd [2, 9]: 69.1 nM; apparent Kd [2, 10]: 47.1 nM
AGGGUACAUGAGGAUCACCCAUGUUAGGAUAUGUCCGGUACGGCCGCCGUACCAGGCAACAGAAGGAACACAGC			30.2 nM	26.2 nM	
AAGCCACAUGAGGAUCACCCAUGUAAGGGUACCUGAGGAUAUCCGGCGGGACAGAAAGGAGGAGAAGGCAGAUCCA					apparent Kd [2, 9]: 50.2 nM; apparent Kd [2, 10]: 33 nM
